Reference: ChEMBL document CHEMBL4823325, “Synthesis of Benzoazepine Derivatives via Azide Rearrangement and Evaluation of Their Antianxiety Activities” (ACS Med Chem Lett, 2021)
The source made the active and inactive calls. No cut-off for these calls is given here.

Experiments:
[1] = tested on: HEK293; test: Cytotoxicity against human HEK293 cells assessed as reduction in cell viability measured after 24 hrs by MTT assay; assay type: cell-based; conditions: HEK293, 24 h
[2] = tested on: Rattus norvegicus; test: Anxiolytic activity in restraint stress induced anxiety Wistar rat model assessed as decrease in anxiety index at 2 mg/kg, po measured after 30 mins by elevated plus maze test; assay type: functional, organism-based
Outline: (§1)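 Rats were stressed by immobilization in a plastic restrainer for 2 h/day for 14 days. Test compounds were given at 2 mg/kg 30 min before the elevated plus maze, six rats per group. Read-outs were percent open arm entry, percent open arm time and anxiety index (higher index means more anxiety). Groups were compared with nonstressed vehicle and stressed vehicle groups.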

[3] = tested on: Rattus norvegicus; test: Anxiolytic activity in restraint stress induced anxiety Wistar rat model assessed as increase in time spent in open arm at 2 mg/kg, po measured after 30 mins by elevated plus maze test; assay type: functional, organism-based; outline: as §1
[4] = tested on: Rattus norvegicus; test: Anxiolytic activity in restraint stress induced anxiety Wistar rat model assessed as decrease in rearing behaviour at 2 mg/kg, po measured after 30 mins by open field test; assay type: functional, organism-based
Outline: (§2)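 Open field test in rats stressed by immobilisation in a plastic restrainer for 2 h/day for 14 days, with non-stressed controls. Animals received 2 mg/kg acutely 30 min before testing, six rats per group. Readouts were inner zone time, outer zone time, total lines crossed (locomotion) and rearing (exploration).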

[5] = tested on: Rattus norvegicus; test: Anxiolytic activity in restraint stress induced anxiety Wistar rat model assessed as increase in time spent in inner zone at 2 mg/kg, po measured after 30 mins by open field test; assay type: functional, organism-based
Outline: (§3)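 Restraint stress was applied by immobilization in a plastic restrainer for 2 h/day over 14 days. Rats received 2 mg/kg 30 min before the open field test, six per group. Inner zone time was scored as the anxiety measure and the number of total lines crossed as locomotor activity. Groups were compared with nonstressed vehicle and stressed vehicle groups.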

[6] = tested on: Rattus norvegicus; test: Anxiolytic activity in restraint stress induced anxiety Wistar rat model assessed as decrease in time spent in outer zone at 2 mg/kg, po measured after 30 mins by open field test; assay type: functional, organism-based; outline: as §2
[7] = tested on: Rattus norvegicus; test: Anxiolytic activity in restraint stress induced anxiety Wistar rat model assessed as increase in open arm entry at 2 mg/kg, po measured after 30 mins by elevated plus maze test; assay type: functional, organism-based; outline: as §1
[8] = tested on: Rattus norvegicus; test: Induction of hyperlocomotor activity in restraint stress induced anxiety Wistar rat model assessed as increase in total lines crossed at 2 mg/kg, po measured after 30 mins by open field test; assay type: functional, organism-based; outline: as §3
[9] = Effect on locomotor activity in normal Wistar rat assessed as effect on total open arm entry at 2 mg/kg, po measured after 30 mins by elevated plus maze test; conditions: in vivo, 0.5 h

COc1ccc2c(c1)Cc1c(F)cccc1NC2
IC50 [1]: 0.77 µM

CN1C(=O)CN=C(c2ccccc2)c2cc(Cl)ccc21 [DIAZEPAM]
Activity [2]: Active | Activity [3]: Active | Activity [4]: Active | Activity [5]: Active | Activity [6]: Active | Activity [7]: Active | Activity [8]: Active | IC50 [1]: 87.9 µM

COc1cc2c(c(OC)c1)CNc1ccccc1C2
IC50 [1]: 6.44 µM

COc1ccc2c(c1)Cc1cc(F)ccc1NC2
Activity [2]: Active | Activity [9]: Non-Toxic | Activity [3]: Active | Activity [5]: Active | Activity [7]: Active | Activity [8]: Active | IC50 [1]: 0.16 µM

COc1ccc2c(c1)Cc1cccc(F)c1NC2
IC50 [1]: 6.19 µM

COc1ccc2c(c1)Cc1cc(Cl)ccc1NC2
IC50 [1]: 2.29 µM

COc1ccc2c(c1)Cc1ccc(OC)cc1NC2
IC50 [1]: 1.09 µM

COc1ccc2c(c1)Cc1cc3c(cc1NC2)OCO3
IC50 [1]: 14.5 µM

COc1ccc2c(c1)Cc1ccccc1NC2
Activity [2]: Active | Activity [9]: Non-Toxic | Activity [3]: Active | Activity [5]: Active | Activity [7]: Active | Activity [8]: Active | IC50 [1]: 65.7 µM

c1ccc(Oc2ccc3c(c2)Cc2ccccc2NC3)cc1
IC50 [1]: 4.43 µM

COc1ccc2c(c1)Cc1ccc(Cl)cc1NC2
Activity [2]: Active | Activity [9]: Non-Toxic | Activity [3]: Active | Activity [5]: Active | Activity [7]: Active | Activity [8]: Active | IC50 [1]: 12.6 µM

Clc1ccc2c(c1)NCc1ccc(Oc3ccccc3)cc1C2
Activity [2]: Active | Activity [9]: Non-Toxic | Activity [3]: Active | Activity [5]: Active | Activity [7]: Active | Activity [8]: Active | IC50 [1]: 14.2 µM

COc1ccc2c(c1)CCc1ccccc1NC2
IC50 [1]: 14.1 µM

Fc1cccc2c1NCc1ccc(Oc3ccccc3)cc1C2
Activity [2]: Active | Activity [9]: Non-Toxic | Activity [3]: Active | Activity [5]: Active | Activity [7]: Active | Activity [8]: Active | IC50 [1]: 13.7 µM

COc1ccc2c(c1)NCc1ccc(Oc3ccccc3)cc1C2
IC50 [1]: 2.12 µM
